Results reported in ChEMBL document CHEMBL1156119 (J Med Chem, 2009).
pEC50: −log10 of the molar value. The source made the active and inactive calls. No cut-off for these calls is given here.

Columns and labels:
SMB [1] = assay: Antiprion activity against Scrapie prion protein-mediated scrapie in mouse SMB cells assessed as remaining PrP-Sc level at 20 uM after 5 days by Bradford assay relative to control; format: cell-based
Procedure, shortened: (§1)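 SMB scrapie-infected mouse cells, non-neuronal, in medium 199 with 10% newborn calf and 5% fetal calf serum, seeded at 3 × 10⁴ cells/well and attached for 24 h. Compound DMSO stocks were diluted via HBSS into medium and applied for 5 days. Lysates of ~30-40 μg protein/well were dot-blotted, digested with proteinase K at 75 μg mL⁻¹ (1 h, 37 °C) and denatured in 1.8 M guanidine thiocyanate. Read-out was %PrP^Sc versus DMSO-only control, in triplicate.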

SMB [2] = assay: Antiprion activity against Scrapie prion protein-mediated scrapie in mouse SMB cells assessed as remaining PrP-Sc level at 1 uM after 5 days by Bradford assay relative to control; format: cell-based
Procedure, shortened: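 Compound DMSO stocks were diluted via HBSS into medium and applied for 5 days. Lysates of ~30-40 μg protein/well were dot-blotted, digested with proteinase K at 75 μg mL⁻¹ (1 h, 37 °C) and denatured in 1.8 M guanidine thiocyanate. Read-out was %PrP^Sc versus DMSO-only control, in triplicate.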

[3] = Antiprion activity against Scrapie prion protein-mediated scrapie in mouse SMB cells assessed as remaining PrP-Sc level after 5 days by Bradford assay; format: cell-based; details: 120 h
Procedure, shortened: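 Same SMB dot-blot protocol with 5-day exposure. Compounds were rescreened over a range of concentrations to fit an EC₅₀ from dose-response curves. Each determination was run in triplicate, in at least two independent experiments. PrP^Sc was measured relative to an untreated DMSO-only control.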

SMB [4] = assay: Antiprion activity against Scrapie prion protein-mediated scrapie in mouse SMB cells assessed as remaining PrP-Sc level at 10 uM after 5 days by Bradford assay relative to control; format: cell-based; procedure, shortened: as §1
[5] = target: Major prion protein (Mus musculus) (UniProt P04925); assay: Binding affinity to mouse PrP up to 40 uM by surface plasmon resonance assay
[6] = target: Major prion protein (Homo sapiens) (UniProt P04156); assay: Binding affinity to human PrP up to 40 uM by surface plasmon resonance assay
[7] = Cytotoxicity against mouse SMB cells at 20 uM after 5 days by MTT assay; format: cell-based; details: 120 h
Procedure, shortened: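 SMB cells were seeded at 3 × 10⁴ cells/well and attached for 24 h. Compound was added from DMSO stock diluted through HBSS into the medium, and cells were exposed for 5 days. Viability was read by MTT assay following the standard reagent protocol.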

Sequence of Major prion protein (Mus musculus) (P04925 whole entry): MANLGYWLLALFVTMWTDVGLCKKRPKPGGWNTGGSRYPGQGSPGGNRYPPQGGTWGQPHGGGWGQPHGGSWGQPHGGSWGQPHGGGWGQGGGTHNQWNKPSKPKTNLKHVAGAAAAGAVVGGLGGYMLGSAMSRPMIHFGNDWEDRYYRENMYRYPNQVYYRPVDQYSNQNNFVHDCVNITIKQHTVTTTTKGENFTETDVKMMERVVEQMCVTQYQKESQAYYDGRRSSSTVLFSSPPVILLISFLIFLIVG

| Compound | Remaining PrP-Sc level (SMB [1]) [%] | pEC50 [3] | further results |
| --- | --- | --- | --- |
| Cn1cc(C(=O)C(=O)Nc2cccc3ccccc23)c2ccccc21 | 121 |  |  |
| O=C(Nc1cccc(Oc2ccccc2)c1)C(=O)c1c[nH]c2ccccc12 | 98.3 |  |  |
| O=C(Nc1ccc(-n2cccn2)cc1)C(=O)c1c[nH]c2ccccc12 |  | 9.00 | Activity (SMB [2]): 7% |
| O=C(NCc1cccnc1)C(=O)c1c[nH]c2ccccc12 | 107 |  |  |
| O=C(NCc1ccc(Oc2ccccc2)cc1)C(=O)c1c[nH]c2ccccc12 |  | 5.99 | Remaining PrP-Sc level (SMB [4]): 17.5% |
| O=C(Nc1cc(F)c(F)c(F)c1)C(=O)c1c[nH]c2ccccc12 | 62.5 |  |  |
| O=C(Nc1ccc(-c2cnco2)cc1)C(=O)c1c[nH]c2ccccc12 |  | 7.72 | Activity (SMB [2]): 16.8% |
| CC(=O)c1cccc(NC(=O)C(=O)c2c[nH]c3ccccc23)c1 |  |  | Remaining PrP-Sc level (SMB [4]): 98.8% |
| Cn1cc(C(=O)C(=O)Nc2ccc(O)cc2)c2ccccc21 |  | 5.42 | Remaining PrP-Sc level (SMB [4]): 47.3% |
| CCCCNC(=O)C(=O)c1cn(C)c2ccccc12 | 124 |  |  |
| COc1cccc(CNC(=O)C(=O)c2c[nH]c3ccccc23)c1 | 104 |  |  |
| COc1cc(NC(=O)C(=O)c2cn(C)c3ccccc23)ncn1 |  |  | Remaining PrP-Sc level (SMB [4]): 86.4% |
| O=C(Nc1cnc2ccccc2c1)C(=O)c1c[nH]c2ccccc12 |  | 6.77 | Activity (SMB [2]): 41.3%; Activity [5]: inactive; Activity [6]: inactive |
| Cn1cc(C(=O)C(=O)Nc2ccccc2)c2ccccc21 | 81.4 | 5.16 |  |
| O=C(Nc1ccc(-n2cccc2)cc1)C(=O)c1c[nH]c2ccccc12 |  | 8.22 | Activity (SMB [2]): 17.1% |
| Cn1cc(C(=O)C(=O)Nc2cccc3c(O)cccc23)c2ccccc21 | 114 |  |  |
| Cc1[nH]c2ccccc2c1C(=O)C(=O)Nc1cnc2ccccc2c1 | 87.6 |  | Activity [7]: Toxic |
| COc1ccccc1NC(=O)C(=O)c1c[nH]c2ccccc12 |  |  | Activity [7]: Toxic; Remaining PrP-Sc level (SMB [4]): 140% |
| CN(C)c1ccc(NC(=O)C(=O)c2c[nH]c3ccccc23)cc1 |  | 7.59 | Activity (SMB [2]): 7.2% |
| CCc1cccc(NC(=O)C(=O)c2c(C)[nH]c3ccccc23)c1 | 78.8 |  |  |
| O=C(Nc1cccc(O)c1)C(=O)c1c[nH]c2ccccc12 |  | 6.09 | Activity (SMB [2]): 52.4% |
| CCc1cccc(NC(=O)C(=O)c2c[nH]c3ccccc23)c1 |  | 4.92 | Remaining PrP-Sc level (SMB [4]): 37.9% |

| Compound | Remaining PrP-Sc level (SMB [1]) [%] | pEC50 [3] | further results |
| --- | --- | --- | --- |
| Cn1cc(C(=O)C(=O)N2CCOCC2)c2ccccc21 | 100 |  |  |
| O=C(Nc1ccc(F)cc1)C(=O)c1c[nH]c2ccccc12 |  | 7.19 | Activity (SMB [2]): 10.3% |
| O=C(Nc1cccc(CO)c1)C(=O)c1c[nH]c2ccccc12 |  | 4.83 | Remaining PrP-Sc level (SMB [4]): 17.6% |
| O=C(Nc1cccc(Cl)c1)C(=O)c1c[nH]c2ccccc12 |  | 5.82 | Remaining PrP-Sc level (SMB [4]): 40% |
| CCCCNC(=O)C(=O)c1c[nH]c2ccccc12 | 80.8 |  |  |
| CCOc1ccc(CNC(=O)C(=O)c2c[nH]c3ccccc23)cc1 |  | 7.22 | Activity (SMB [2]): 6.5% |
| O=C(NCc1ccccc1)C(=O)c1c[nH]c2ccccc12 | 90 |  |  |
| Cc1[nH]c2ccccc2c1C(=O)C(=O)NC1CCCCC1 | 102 |  | Activity [7]: Toxic |
| O=C(Nc1ccccc1Cl)C(=O)c1c[nH]c2ccccc12 | 85.4 |  |  |
| COc1cc(NC(=O)C(=O)c2c[nH]c3ccccc23)ncn1 |  | 6.17 | Activity (SMB [2]): 23% |
| Cc1[nH]c2ccccc2c1C(=O)C(=O)NCc1cccnc1 | 73.7 |  |  |
| O=C(Nc1cccc2c(O)cccc12)C(=O)c1c[nH]c2ccccc12 | 101 |  |  |
| Cc1csc(NC(=O)C(=O)c2c[nH]c3ccccc23)n1 |  |  | Remaining PrP-Sc level (SMB [4]): 105% |
| Cc1[nH]c2ccccc2c1C(=O)C(=O)Nc1cccc(Oc2ccccc2)c1 |  |  | Remaining PrP-Sc level (SMB [4]): 103% |
| COc1ccc(NC(=O)C(=O)c2c[nH]c3ccccc23)cn1 |  | 6.92 | Activity (SMB [2]): 4.9% |
| Cn1cc(C(=O)C(=O)NCc2ccco2)c2ccccc21 | 109 |  |  |
| O=C(Nc1cccc2ccc(O)cc12)C(=O)c1c[nH]c2ccccc12 | 115 |  |  |
| Cc1[nH]c2ccccc2c1C(=O)C(=O)Nc1cccc2ccccc12 | 96.3 |  |  |
| O=C(NCc1ccco1)C(=O)c1c[nH]c2ccccc12 | 95.2 |  |  |
| Cn1cc(C(=O)C(=O)Nc2cccc(CO)c2)c2ccccc21 | 137 |  |  |
| O=C(Nc1ccc(Cl)cc1)C(=O)c1c[nH]c2ccccc12 |  | 7.19 | Activity (SMB [2]): 5.9% |
| Cc1[nH]c2ccccc2c1C(=O)C(=O)Nc1ccc(O)cc1 | 83.1 |  |  |

| Compound | Remaining PrP-Sc level (SMB [1]) [%] | pEC50 [3] | further results |
| --- | --- | --- | --- |
| CCc1cccc(NC(=O)C(=O)c2cn(C)c3ccccc23)c1 | 132 |  |  |
| Cc1[nH]c2ccccc2c1C(=O)C(=O)NCc1ccco1 | 83 |  | Activity [7]: Toxic |
| O=C(C(=O)N1CCCCC1)c1c[nH]c2ccccc12 | 112 |  |  |
| Cc1ccc(NC(=O)C(=O)c2c[nH]c3ccccc23)cc1 |  | 6.89 | Activity (SMB [2]): 4.1% |
| COc1ccc(CNC(=O)C(=O)c2c[nH]c3ccccc23)cc1OC |  | 6.28 | Activity (SMB [2]): 19.3% |
| O=C(Nc1cccc2ccccc12)C(=O)c1c[nH]c2ccccc12 | 135 |  |  |
| O=C(Nc1ccc(OC(F)(F)F)cc1)C(=O)c1c[nH]c2ccccc12 |  | 6.42 | Activity (SMB [2]): 6.7% |
| COc1cccc(NC(=O)C(=O)c2cn(C)c3ccccc23)c1 | 61.8 | 5.33 |  |
| Cc1[nH]c2ccccc2c1C(=O)C(=O)Nc1cccc(CO)c1 | 80.8 |  |  |
| CC(=O)c1cccc(NC(=O)C(=O)c2c(C)[nH]c3ccccc23)c1 | 84.4 |  |  |
| COc1cc(NC(=O)C(=O)c2c[nH]c3ccccc23)cc(OC)c1OC | 143 |  |  |
| Cn1cc(C(=O)C(=O)Nc2cnc3ccccc3c2)c2ccccc21 | 102 |  | Activity [7]: Toxic |
| Cc1cccc(NC(=O)C(=O)c2c[nH]c3ccccc23)c1 |  | 5.20 | Remaining PrP-Sc level (SMB [4]): 21.7% |
| COc1ccc(CNC(=O)C(=O)c2c[nH]c3ccccc23)cc1 | 104 |  |  |
| O=C(Nc1ccc(C(F)(F)F)cc1)C(=O)c1c[nH]c2ccccc12 |  | 6.54 | Activity (SMB [2]): 6.1% |
| Cn1cc(C(=O)C(=O)Nc2cccc(F)c2)c2ccccc21 | 11.6 |  |  |
| O=C(NC1CCCCC1)C(=O)c1c[nH]c2ccccc12 | 83.1 |  |  |
| CC(=O)c1cccc(NC(=O)C(=O)c2cn(C)c3ccccc23)c1 | 157 |  |  |
| Cn1cc(C(=O)C(=O)NCc2ccccc2)c2ccccc21 |  |  | Remaining PrP-Sc level (SMB [4]): 148% |
| Cc1[nH]c2ccccc2c1C(=O)C(=O)Nc1cccc(F)c1 | 64 |  |  |
| Cn1cc(C(=O)C(=O)N2CCCCC2)c2ccccc21 |  |  | Activity [7]: Toxic; Remaining PrP-Sc level (SMB [4]): 131% |
| Cn1cc(C(=O)C(=O)Nc2cccc(Oc3ccccc3)c2)c2ccccc21 |  |  | Activity [7]: Toxic; Remaining PrP-Sc level (SMB [4]): 169% |

| Compound | Remaining PrP-Sc level (SMB [1]) [%] | pEC50 [3] | further results |
| --- | --- | --- | --- |
| O=C(Nc1ccc(F)c(F)c1)C(=O)c1c[nH]c2ccccc12 |  | 6.49 | Activity (SMB [2]): 1.4% |
| CSc1ccc(CNC(=O)C(=O)c2c[nH]c3ccccc23)cc1 |  | 7.40 | Activity (SMB [2]): 5.6% |
| COc1cc(NC(=O)C(=O)c2c(C)[nH]c3ccccc23)ncn1 | 69.7 |  |  |
| Cn1cc(C(=O)C(=O)NCc2cccnc2)c2ccccc21 |  |  | Remaining PrP-Sc level (SMB [4]): 117% |
| Cc1[nH]c2ccccc2c1C(=O)C(=O)Nc1ccccc1 |  |  | Remaining PrP-Sc level (SMB [4]): 41.6% |
| O=C(C(=O)N1CCOCC1)c1c[nH]c2ccccc12 | 80.3 |  |  |
| O=C(Nc1cccnc1)C(=O)c1c[nH]c2ccccc12 |  | 5.78 | Remaining PrP-Sc level (SMB [4]): 8% |
| Cc1[nH]c2ccccc2c1C(=O)C(=O)N1CCOCC1 | 81.9 |  |  |
| Cc1[nH]c2ccccc2c1C(=O)C(=O)Nc1cccc2c(O)cccc12 |  |  | Activity [7]: Toxic |
| N#Cc1cccc(NC(=O)C(=O)c2c[nH]c3ccccc23)c1 | 70.1 |  |  |
| C=CCNC(=O)C(=O)c1c[nH]c2ccccc12 | 158 |  |  |
| Cn1cc(C(=O)C(=O)Nc2cccc(C#N)c2)c2ccccc21 | 91.2 |  | Activity [7]: Toxic |
| COc1cc(NC(=O)C(=O)c2c[nH]c3ccccc23)cc(OC)c1 | 75.4 |  |  |
| COc1ccc(NC(=O)C(=O)c2cn(C)c3ccccc23)cc1 |  | 7.17 | Activity (SMB [2]): 11.6% |
| Cc1ccc(NC(=O)C(=O)c2c[nH]c3ccccc23)cc1C |  | 5.92 | Activity (SMB [2]): 48.7% |
| Cc1[nH]c2ccccc2c1C(=O)C(=O)Nc1cccc(C#N)c1 | 78.5 |  |  |
| COc1ccc(NC(=O)C(=O)c2c(C)[nH]c3ccccc23)cc1 | 72.4 |  |  |
| O=C(Nc1cccc(-c2cnco2)c1)C(=O)c1c[nH]c2ccccc12 |  | 6.28 | Remaining PrP-Sc level (SMB [4]): 16.8% |
| COc1cccc(NC(=O)C(=O)c2c(C)[nH]c3ccccc23)c1 | 133 |  |  |
| Cc1ccccc1NC(=O)C(=O)c1c[nH]c2ccccc12 | 93.8 |  |  |
